# Hits are enriched below; roughly 2.6% of the tested compounds scored in any of these assays.
# b-catenin transl = modulators of beta-catenin nuclear translocation. HeLa beta-catenin nuclear translocation, immunofluorescence imaging. nuclear translocation activity, % at 5 µM. actives 0.3% (n = 190,000);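 active means nuclear translocation activity above 50% at 5 µM, with a well cell count of 50 or more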;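 further: per-cell ratio of nuclear to cytoplasmic median beta-catenin stain intensity; plate controls were DMSO negative control for no effect and GSK-3 inhibitor IX positive control for full effect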
#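 Signal – beta-catenin immunofluorescence imaging with DAPI · Test system – human HeLa cell line · Dosing – 5 µM primary single dose, 0.1% DMSO, 0.02–20 µM confirmation series · Measure – % activation, nuclear-to-cytoplasmic median beta-catenin signal ratio per cell · Incubation – 24 h compound exposure at 37°C, 5% CO2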
# MT stabilizer = microtubule stabilization, imaging screen; % tubulin-high responders, % at 10 µM; HeLa tubulin immunostaining HCS, 24 h; share of cells brighter than vehicle mean+2SD; AID 2205; actives 0.83% (n = 200,000);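 active means plate Z-score above 3 for both tubulin-high and condensed-nucleus cell shares, with cell loss under 80%, at 10 µM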;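 further: anti alpha tubulin signal scored within the nucleus-defined area of each cell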
# NPY-Y1 antag = NPY-Y1 (human) receptor antagonism. actives 1% (n = 200,000). inhibition, % at 3.6 µM. HEK293-CNG Y1 cells, membrane potential fluorescence; NPY at EC95, then isoproterenol. P25929;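 active means inhibition above the campaign mean inhibition of all tested compounds plus 3 SD, cut at about 20% in these data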;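 further: 0% = DMSO wells given NPY plus isoproterenol and 100% = isoproterenol alone without NPY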
#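 Test system – HEK293 Y1/CNG channel cell line · Also added – NPY agonist 25 nM, then isoproterenol 1 µM plus Ro 20-1724 25 µM · Compound dosing – one concentration, 3.6 µM, in 0.4% DMSO · Schedule – compound incubation 1 h at room temperature, readout 45 min post-stimulation · Technique – fluorescence, membrane potential probe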
# NPY-Y2 antag = antagonists of human neuropeptide Y receptor Y2. actives 0.99% (n = 140,000). P49146. NPY-Y2 expressing cells, antagonist mode. inhibition, % at 2.7 µM; in the data active means inhibition above about 17%;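 further: 0% = vehicle with agonist challenge and 100% = reference antagonist with challenge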
# Target sequence (P49146 whole entry, looked up): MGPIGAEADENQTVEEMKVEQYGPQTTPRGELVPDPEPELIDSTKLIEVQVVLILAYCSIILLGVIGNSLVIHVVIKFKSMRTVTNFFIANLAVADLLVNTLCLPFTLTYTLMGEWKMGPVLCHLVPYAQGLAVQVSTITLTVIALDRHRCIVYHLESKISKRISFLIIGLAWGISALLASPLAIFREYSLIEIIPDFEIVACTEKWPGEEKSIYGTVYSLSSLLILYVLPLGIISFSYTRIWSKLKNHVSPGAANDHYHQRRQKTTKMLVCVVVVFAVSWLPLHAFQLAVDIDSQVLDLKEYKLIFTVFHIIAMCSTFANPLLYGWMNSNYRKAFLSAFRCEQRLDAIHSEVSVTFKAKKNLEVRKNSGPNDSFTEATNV
# NPY-Y1 PAM-ag = potentiators or agonists of human neuropeptide Y receptor Y1; NPY-Y1 expressing cells, potentiator/agonist activation; AID 1304; activation, % at 3.6 µM; actives 0.37% (n = 220,000); P25929; in the data active means activation above about 33%, passing the limit was not always enough;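 further: cells stimulated with NPY at EC10 then isoproterenol at EC100; 0% = low agonist plus stimulus and 100% = saturating agonist plus stimulus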
# NPY-Y2 PAM-ag = potentiates or activates human NPY-Y2 receptor; P49146; cells expressing NPY-Y2, potentiator/agonist read-out; activation, % at 3.6 µM; actives 0.45% (n = 220,000); AID 1359; in the data active means activation above about 27%;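 further: cells stimulated with NPY near EC25 plus isoproterenol at EC100; 0% = vehicle plus submaximal agonist and 100% = vehicle plus saturating agonist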
# NPY-Y2 pot conf = human NPY-Y2 potentiation or agonism, confirmation. shares compounds with NPY-Y2 PAM-ag. actives 20% (n = 450). AID 1539. activation, % at 3.6 µM. cell-based NPY-Y2 potentiator/agonist assay; in the data active means activation above about 33%
# NPY-Y1 potentiator = NPY-Y1 potentiation or agonism as NPY-Y2 counter-screen; shares compounds with NPY-Y2 PAM-ag; Y1 HEK293-CNG cells, membrane potential fluorescence; activation, % at 3.6 µM; actives 20% (n = 450); AID 1651; in the data active means activation above about 45%;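 further: cells stimulated with submaximal NPY then isoproterenol with phosphodiesterase inhibitor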
# NPY-Y1 ag 2 = counter-screen for NPY-Y2 potentiators: agonists of human NPY-Y1. shares compounds with NPY-Y2 PAM-ag. HEK293 Y1-CNGC, membrane potential fluorescence, agonism. activation, % at 3.6 µM. actives 37% (n = 450);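 active means activation above the mean of DMSO-only control wells plus 3 SD, cut at about 18% in these data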;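 further: cells stimulated with 1 µM isoproterenol plus the PDE inhibitor Ro 20-1724; 0% = isoproterenol with DMSO and no NPY and 100% = 40 nM NPY; Y1 agonists lower the membrane potential dye signal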
# CNGC inh = blocks CNG channel activity, counter-screen for NPY-Y2 potentiators. shares compounds with NPY-Y2 PAM-ag. HEK293-CNG parental, isoproterenol cAMP, membrane potential fluorescence. inhibition, % at 3.6 µM. actives 32% (n = 450);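 active means inhibition above the control-well mean plus 3 SD of those wells, cut at about 22% in these data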;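 further: 0% = DMSO with isoproterenol and 100% = DMSO without isoproterenol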
# Y2 agonist ctr = counter-screen for NPY-Y2 potentiators: agonists of human NPY-Y2. shares compounds with NPY-Y2 PAM-ag. HEK293 Y2/CNGC cells, membrane potential fluorescence, agonist mode. activation, % at 3.6 µM. actives 56% (n = 450). AID 1710;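 active means activation above the mean of solvent-only control wells plus 3 SD, cut at about 10% in these data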;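 further: cells stimulated by isoproterenol with no NPY added so direct agonism is tested; 0% = DMSO with isoproterenol alone and 100% = NPY at EC100 plus isoproterenol; agonism lowers probe fluorescence through less cAMP and CNG channel opening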
# * marks the source's active call; other numbers are inactive results; / = not tested or not shown.
SMILES,b-catenin transl,MT stabilizer,NPY-Y1 antag,NPY-Y2 antag,NPY-Y1 PAM-ag,NPY-Y2 PAM-ag,NPY-Y2 pot conf,NPY-Y1 potentiator,NPY-Y1 ag 2,CNGC inh,Y2 agonist ctr
C=CCn1c(=O)c(C(=O)Nc2ccccc2O)c(O)c2ccccc21,/,5,4,4,16,53*,1,-9,-1,2,6
COC(=O)c1ccccc1NC(=O)c1cccc(NC(=O)C(C)C)c1,-4,8,0,/,-23,-5,/,/,/,/,/
C#CCSc1nc(N)c2c(n1)OC(N)=C(C#N)C2c1cccnc1 (centres undefined),-5,4,-4,/,4,58*,21,25,16,-4,6
CCOC(=O)C1CCN(c2ncnc3c2cnn3-c2ccc(Cl)cc2)CC1,0,4,2,9,-2,48*,-21,-34,-7,-12,5
CC1(C)C=C(c2ccc(O)cc2)CC(C)(C)N1,-2,4,-2,0,23,36*,0,-1,-11,2,6
Cc1ccc(S(=O)(=O)NC(=O)c2cc(C)n(-c3ccc(N(C)C)cc3)c2C)cc1,0,5,-4,3,-18,4,/,/,/,/,/
O=C1C2CC=CCC2C(=O)N1c1ccc(NCCc2ccc(O)cc2)c([N+](=O)[O-])c1 (centres undefined),-2,8,-10,-2,40,46*,5,-2,4,10,13*
O=Nc1c(O)n(Cc2c(Cl)cccc2Cl)c2ccccc12,-2,3,-4,6,24,34*,8,2,14,-16,5
O=C(Nc1ccc(S(=O)(=O)Nc2ncccn2)cc1)c1ccc(Br)s1,-3,3,0,1,12,28*,3,5,10,7,9
CCn1cc(C(=O)OCC(=O)NCc2ccc3c(c2)OCO3)c(=O)c2ccc(C)nc21,0,2,11,6,-24,-13,/,/,/,/,/
O=C(CN1CCN(Cc2ccc(Cl)cc2)CC1)N/N=C/c1cccc(F)c1,0,/,/,/,16,99*,-6,-6,-14,3,1
CN(c1ccc(C(=O)NCCSCc2ccc(Cl)cc2)cc1)S(=O)(=O)c1ccccc1,-2,7,8,11,-23,10,/,/,/,/,/
Fc1ccc(Nc2c(-c3ccco3)nc3ccccn23)cc1,/,2,7,6,-1,32*,30,31,18*,17,22*
CNc1ccc([N+](=O)[O-])cc1-c1nc2ccccc2[nH]c1=O,-3,/,/,/,26,20,/,/,/,/,/
O=C(OCCN1C(=O)c2ccccc2C1=O)c1cc(=O)[nH]c2ccccc12,-5,2,6,1,-8,-11,/,/,/,/,/
Cc1ccccc1OCCSc1nc(N(C)C)nc(N(C)C)n1,1,2,1,11,-26,-2,/,/,/,/,/
CCOC(=O)C1CCCN(Cc2ccccc2Cl)C1 (centres undefined),4,2,0,2,5,3,/,/,/,/,/
Cn1c(=O)c([N+](=O)[O-])c(NCc2ccc3c(c2)OCO3)c2ccccc21,0,/,/,/,3,99*,-15,-29,-24,-9,-10
Cc1ccc2nc(NC(=O)COC(=O)c3ccco3)sc2c1,1,2,-5,2,-7,13,/,/,/,/,/
Cc1[nH]c2ccccc2c1C(Nc1nccs1)c1ccncc1 (centres undefined),-2,4,6,1,-8,27*,-5,3,-11,-4,-8
